The source made the active and inactive calls. No cut-off for these calls is given here. *1 amine or outer side, *2 acyl side, *3 side chain or, on linkers, in order; H or OH if unused. Where a SMILES comes first, the peptide text is derived from it. [ ]: non-standard residue; d: D form. dGly(6-heptenyl) = C=CCCCCC[C@@H](N)C(=O)O; Ala(5-hexenyl) = C=CCCCCC[C@H](N)C(=O)O; dNle(6-vinyl) = C=CCCCC[C@@H](N)C(=O)O; Gly(octyl) = CCCCCCCC[C@H](N)C(=O)O; X1 = CCCCCCC[C@H](N[*:1])C(=O)[*:2]
Key:
[1] = target: Lipoprotein lipase (Bos taurus) (UniProt P11151); experiment: Inhibition of Lipoprotein lipase in vitro
[2] = test system: Mus musculus; experiment: Effect on triglyceride level in C57/BL6 mouse at 60 mg/kg, sc after 1 hr; type: functional, organism-based; design: dose 60 mg/kg; conditions: C57Bl/6
How it was run: (§1)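 Male C57Bl/6 mice (≥12 weeks, chow-fed) given peptide subcutaneously in 50 mM mannitol/PBS vehicle. Serum was collected by cardiac puncture at 1 or 3 h, clotted 1 h at room temperature and spun at 10,000g. Serum triglyceride was measured by enzymatic colorimetric assay, with 3–5 animals per dose and time point.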

[3] = Plasma concentration in C57/BL6 mouse at 60 mg/kg, sc after 3 hrs; type: ADME, organism-based, C57Bl/6; design: dose 60 mg/kg, route subcutaneous
How it was run: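 Male C57Bl/6 mice were dosed subcutaneously with peptide in 50 mM mannitol/PBS. Serum was taken by cardiac puncture, and peptide was measured by LC–MS/MS after acetonitrile protein precipitation.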

[4] = test system: Mus musculus; experiment: Effect on triglyceride level in C57/BL6 mouse at 20 mg/kg, sc after 1 hr; type: functional, organism-based; design: dose 20 mg/kg; conditions: C57Bl/6
How it was run: as §1

[5] = test system: Mus musculus; experiment: Effect on triglyceride level in C57/BL6 mouse at 20 mg/kg, sc after 3 hrs; type: functional, organism-based; design: dose 20 mg/kg; conditions: C57Bl/6
How it was run: as §1

[6] = test system: Plasma; experiment: Induction of pre-beta HDL formation in human plasma after 2 hrs by ELISA; type: functional, cell-free
How it was run: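 Increasing peptide concentrations were incubated with normal human plasma at 37 °C for 2 h. Pre-β HDL was quantified by a commercial human pre-β HDL ELISA.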

[7] = target: Phospholipid-transporting ATPase ABCA1 (Mus musculus, UniProt P41233); experiment: Induction of ABCA1-mediated [3H]cholesterol efflux in mouse RAW 264.7 macrophages after 24 hrs
[8] = test system: Mus musculus; experiment: Effect on triglyceride level in C57/BL6 mouse at 60 mg/kg, sc; type: functional, organism-based; design: dose 60 mg/kg; conditions: C57Bl/6, TDE = time-dependent effect
How it was run: as §1

[9] = test system: Mus musculus; experiment: Increase in VLDL triglyceride level in C57/BL6 mouse at 30 mg/kg, sc by FPLC; type: functional, organism-based; design: dose 30 mg/kg; conditions: C57Bl/6
How it was run: (§2)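 Male C57Bl/6 mice (≥12 weeks, chow-fed) dosed subcutaneously with peptide in vehicle (50 mM mannitol in PBS); serum collected by cardiac puncture at time points post-dose. Serum was pooled (three animals per pool), given protease and lipase inhibitors, filtered, and fractionated by Superose 6 FPLC in PBS pH 7.4 with 1 mM EDTA at 0.2 ml/min. Cholesterol and triglyceride in fractions were measured by enzymatic colorimetry.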

[10] = test system: Mus musculus; experiment: Induction of pre-beta HDL formation in apoe deficient mouse assessed as increase in circulating pre-beta HDL at 60 mg/kg, sc after 2 hrs by FPLC; type: functional, organism-based; design: dose 60 mg/kg; conditions: TDE = time-dependent effect
[11] = test system: Mus musculus; experiment: Effect on TG content in HDL in C57/BL6 mouse at 30 mg/kg, sc after 24 hrs by FPLC; type: functional, organism-based; design: dose 30 mg/kg; conditions: C57Bl/6
How it was run: as §2

[12] = test system: Plasma; experiment: Induction of pre-beta HDL formation in mouse plasma after 2 hrs by ELISA; type: functional, cell-free
[13] = test system: Mus musculus; experiment: Increase in VLDL triglyceride level in C57/BL6 mouse at 100 mg/kg, sc by FPLC; type: functional, organism-based; design: dose 100 mg/kg; conditions: C57Bl/6
How it was run: as §2

[14] = test system: Plasma; experiment: Induction of pre-beta HDL formation in human plasma at 0.5 mg/ml after 2 hrs by FPLC; type: functional, cell-free
How it was run: (§3)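 Peptide was added to C57Bl/6 mouse plasma (final 0.25 mg/ml) or human plasma (final 0.5 mg/ml) and incubated at 37 °C. Lipoproteins were fractionated by Superose 6 FPLC in PBS pH 7.4 with 1 mM EDTA. Cholesterol was measured by enzymatic colorimetry and peptide by LC–MS against an internal standard.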

[15] = test system: Mus musculus; experiment: Induction of hypertriglyceridemia in C57/BL6 mouse at 30 mg/kg, sc by FPLC; type: functional, organism-based; design: dose 30 mg/kg; conditions: C57Bl/6
How it was run: as §2

[16] = test system: Mus musculus; experiment: Decrease in HDL cholesterol level in C57/BL6 mouse at 30 mg/kg, sc after 24 hrs by FPLC; type: functional, organism-based; design: dose 30 mg/kg; conditions: C57Bl/6
How it was run: as §2

[17] = test system: Mus musculus; experiment: Induction of hypertriglyceridemia in C57/BL6 mouse at 100 mg/kg, sc by FPLC; type: functional, organism-based; design: dose 100 mg/kg; conditions: C57Bl/6
How it was run: as §2

[18] = species on record: Mus musculus; experiment: Induction of pre-beta HDL formation in C57/BL6 mouse plasma at 0.25 mg/ml after 2 hrs by FPLC; type: functional; conditions: C57Bl/6
How it was run: as §3

[19] = test system: Mus musculus; experiment: Increase in VLDL cholesterol level in C57/BL6 mouse at 30 mg/kg, sc by FPLC; type: functional, organism-based; design: dose 30 mg/kg; conditions: C57Bl/6
How it was run: as §2

[20] = test system: Mus musculus; experiment: Increase in VLDL cholesterol level in C57/BL6 mouse at 100 mg/kg, sc by FPLC; type: functional, organism-based; design: dose 100 mg/kg; conditions: C57Bl/6
How it was run: as §2

[21] = test system: Mus musculus; experiment: Effect on TG content of HDL in C57/BL6 mouse at 100 mg/kg, sc after 24 hrs by FPLC; type: functional, organism-based; design: dose 100 mg/kg; conditions: C57Bl/6
How it was run: as §2

[22] = target: Phospholipid-transporting ATPase ABCA1 (Mus musculus) (UniProt P41233); experiment: Induction of ABCA1-mediated [3H]cholesterol efflux in mouse J774 macrophages; conditions: TDE = time-dependent effect
How it was run: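 Ex vivo serum efflux. J774 macrophages were labeled with [3H]cholesterol for 24 h, then equilibrated 18 h in 0.2% BSA, with or without cpt-cAMP. Cells were incubated 4 h at 37 °C with 2% serum from peptide-dosed apoe-/- mice (60 mg/kg sc). Fractional efflux was media [3H] over total at time zero; ABCA1-dependent efflux = cAMP-treated minus untreated.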

[23] = test system: Mus musculus; experiment: Decrease in HDL cholesterol level in C57/BL6 mouse at 100 mg/kg, sc after 24 hrs by FPLC; type: functional, organism-based; design: dose 100 mg/kg; conditions: C57Bl/6
How it was run: as §2

Phospholipid-transporting ATPase ABCA1, sequence (P41233 whole entry): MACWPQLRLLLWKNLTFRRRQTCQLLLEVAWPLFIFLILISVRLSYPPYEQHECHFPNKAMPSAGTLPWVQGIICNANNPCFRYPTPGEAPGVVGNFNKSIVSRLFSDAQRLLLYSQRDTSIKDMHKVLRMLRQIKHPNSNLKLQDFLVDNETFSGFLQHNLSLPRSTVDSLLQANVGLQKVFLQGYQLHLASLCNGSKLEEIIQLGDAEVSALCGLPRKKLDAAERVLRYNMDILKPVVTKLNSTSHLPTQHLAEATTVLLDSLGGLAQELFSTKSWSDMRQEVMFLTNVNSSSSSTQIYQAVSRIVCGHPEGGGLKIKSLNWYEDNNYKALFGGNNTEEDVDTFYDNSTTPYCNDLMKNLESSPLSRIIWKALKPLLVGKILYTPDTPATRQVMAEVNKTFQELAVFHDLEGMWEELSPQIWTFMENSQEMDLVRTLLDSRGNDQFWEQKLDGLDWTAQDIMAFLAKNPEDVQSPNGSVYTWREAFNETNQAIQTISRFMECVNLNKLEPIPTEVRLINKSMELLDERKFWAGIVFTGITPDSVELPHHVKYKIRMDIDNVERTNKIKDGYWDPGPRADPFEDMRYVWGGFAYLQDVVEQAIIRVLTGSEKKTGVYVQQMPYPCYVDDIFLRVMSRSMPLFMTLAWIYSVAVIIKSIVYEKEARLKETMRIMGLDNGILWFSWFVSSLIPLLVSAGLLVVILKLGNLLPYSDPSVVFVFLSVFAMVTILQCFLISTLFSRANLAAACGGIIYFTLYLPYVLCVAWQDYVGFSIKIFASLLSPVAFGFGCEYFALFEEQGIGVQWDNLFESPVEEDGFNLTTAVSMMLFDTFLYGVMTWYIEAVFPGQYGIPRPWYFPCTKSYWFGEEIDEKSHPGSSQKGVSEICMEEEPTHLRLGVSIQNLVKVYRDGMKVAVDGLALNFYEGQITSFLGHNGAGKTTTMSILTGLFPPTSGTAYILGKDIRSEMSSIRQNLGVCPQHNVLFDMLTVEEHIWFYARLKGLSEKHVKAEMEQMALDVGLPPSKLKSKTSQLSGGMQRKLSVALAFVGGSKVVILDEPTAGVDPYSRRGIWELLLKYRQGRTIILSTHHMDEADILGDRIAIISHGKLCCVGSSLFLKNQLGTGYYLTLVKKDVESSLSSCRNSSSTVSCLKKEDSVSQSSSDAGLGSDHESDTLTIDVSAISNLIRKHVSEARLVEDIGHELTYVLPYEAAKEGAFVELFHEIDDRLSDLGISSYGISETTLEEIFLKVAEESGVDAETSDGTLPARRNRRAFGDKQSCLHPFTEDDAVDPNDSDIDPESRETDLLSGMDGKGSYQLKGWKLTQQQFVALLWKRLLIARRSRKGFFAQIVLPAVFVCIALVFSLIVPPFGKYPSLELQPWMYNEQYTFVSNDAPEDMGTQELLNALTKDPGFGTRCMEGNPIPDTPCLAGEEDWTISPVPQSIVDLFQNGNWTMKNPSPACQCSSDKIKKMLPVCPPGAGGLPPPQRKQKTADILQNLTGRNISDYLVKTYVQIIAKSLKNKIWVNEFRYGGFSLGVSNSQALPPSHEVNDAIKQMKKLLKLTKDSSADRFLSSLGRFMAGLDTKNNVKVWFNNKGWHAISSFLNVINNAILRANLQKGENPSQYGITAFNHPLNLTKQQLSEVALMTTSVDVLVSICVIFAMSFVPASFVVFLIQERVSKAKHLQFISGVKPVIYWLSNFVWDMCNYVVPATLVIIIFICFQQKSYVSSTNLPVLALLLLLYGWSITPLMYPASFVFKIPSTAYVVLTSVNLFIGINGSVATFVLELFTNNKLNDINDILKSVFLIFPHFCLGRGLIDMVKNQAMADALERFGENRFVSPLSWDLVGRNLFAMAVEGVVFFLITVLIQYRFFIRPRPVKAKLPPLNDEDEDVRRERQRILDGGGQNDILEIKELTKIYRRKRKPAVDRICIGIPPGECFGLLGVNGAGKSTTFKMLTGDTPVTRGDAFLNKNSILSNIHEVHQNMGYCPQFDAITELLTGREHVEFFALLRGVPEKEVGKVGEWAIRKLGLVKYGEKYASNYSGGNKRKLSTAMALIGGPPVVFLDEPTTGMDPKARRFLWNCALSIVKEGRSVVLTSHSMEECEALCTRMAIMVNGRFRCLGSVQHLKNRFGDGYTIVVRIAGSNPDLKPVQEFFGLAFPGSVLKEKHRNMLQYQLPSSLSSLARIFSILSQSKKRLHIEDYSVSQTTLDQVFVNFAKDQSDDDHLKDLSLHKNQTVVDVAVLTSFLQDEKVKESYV
Phospholipid-transporting ATPase ABCA1 (Mus musculus), sequence (P41233 whole entry): as above

Compound | IC50 [1] [µM] | Activity [2] | concentration at 3 h [3] [µM] | Activity [4] | Activity [5] | Activity [6] | EC50 [7] [µM] | also measured
CCCCCCC[C@H](NC(=O)[C@H](CCC(=O)O)NC(=O)[C@H](CC(N)=O)NC(=O)[C@H](CC(C)C)NC(=O)[C@H](CCCCN)NC(=O)[C@H](CCC(=O)O)NC(=O)[C@H](CCCNC(=N)N)NC(=O)[C@H](CCCCCCC)NC(=O)[C@H](CCC(=O)O)NC(=O)[C@H](CC(=O)O)NC(=O)[C@H](CC(C)C)NC(=O)[C@@H](NC(=O)[C@@H]1CCCN1C(C)=O)C(C)C)C(=O)N[C@@H](CC(C)C)C(=O)N[C@@H](CCC(=O)O)C(=O)N[C@@H](C)C(=O)N[C@@H](CC(C)C)C(=O)N[C@@H](CCCCN)C(=O)N[C@@H](CCC(N)=O)C(=O)N[C@@H](CCCCN)C(=O)N[C@@H](CC(C)C)C(=O)N[C@@H](CCCCN)C(N)=O (Ac-PVLDE[X1]REKLNE[X1]LEALKQKLK-NH2) | 44 | inactive | 137 | inactive | inactive |  |  | 
C=CCCCCC[C@H](NC(=O)[C@H](CCC(=O)O)NC(=O)[C@H](CC(N)=O)NC(=O)[C@H](CC(C)C)NC(=O)[C@H](CCCCN)NC(=O)[C@H](CCC(=O)O)NC(=O)[C@H](CCCNC(=N)N)NC(=O)[C@@H](CCCCC=C)NC(=O)[C@H](CCC(=O)O)NC(=O)[C@H](CC(=O)O)NC(=O)[C@H](CC(C)C)NC(=O)[C@@H](NC(=O)[C@@H]1CCCN1C(C)=O)C(C)C)C(=O)N[C@@H](CC(C)C)C(=O)N[C@@H](CCC(=O)O)C(=O)N[C@@H](C)C(=O)N[C@@H](CC(C)C)C(=O)N[C@@H](CCCCN)C(=O)N[C@@H](CCC(N)=O)C(=O)N[C@@H](CCCCN)C(=O)N[C@@H](CC(C)C)C(=O)N[C@@H](CCCCN)C(N)=O (Ac-PVLDE[dNle(6-vinyl)]REKLNE[Ala(5-hexenyl)]LEALKQKLK-NH2) | 100 | inactive |  | inactive | inactive | Dose-dependent effect |  | 
C=CCCCCC[C@H](NC(=O)[C@H](CCC(N)=O)NC(=O)[C@H](CCCCN)NC(=O)[C@H](CC(C)C)NC(=O)[C@H](C)NC(=O)[C@H](CCC(=O)O)NC(=O)[C@H](CC(C)C)NC(=O)[C@H](CCCCCC=C)NC(=O)[C@H](CCC(=O)O)NC(=O)[C@H](CC(N)=O)NC(=O)[C@H](CC(C)C)NC(=O)[C@H](CCCCN)NC(=O)[C@H](CCC(=O)O)NC(=O)[C@H](CCCNC(=N)N)NC(=O)[C@@H](CCCCCC=C)NC(=O)[C@H](CCC(=O)O)NC(=O)[C@H](CC(=O)O)NC(=O)[C@H](CC(C)C)NC(=O)[C@@H](NC(=O)[C@@H]1CCCN1C(C)=O)C(C)C)C(=O)N[C@@H](CC(C)C)C(=O)N[C@@H](CCCCN)C(N)=O (Ac-PVLDE[dGly(6-heptenyl)]REKLNE[Ala(5-hexenyl)]LEALKQ[Ala(5-hexenyl)]LK-NH2) | 40 | inactive | 49 | inactive | inactive | Dose-dependent effect | 1 | 
Ac-PVLDEFREKLNEELEALKQKLK-NH2 | 477 |  |  |  |  | inactive |  | Activity [8]: tde
C=CCCCCC[C@H](NC(=O)[C@H](CCC(=O)O)NC(=O)[C@H](CC(N)=O)NC(=O)[C@H](CC(C)C)NC(=O)[C@H](CCCCN)NC(=O)[C@H](CCC(=O)O)NC(=O)[C@H](CCCNC(=N)N)NC(=O)[C@H](CCCCCC=C)NC(=O)[C@H](CCC(=O)O)NC(=O)[C@H](CC(=O)O)NC(=O)[C@H](CC(C)C)NC(=O)[C@@H](NC(=O)[C@@H]1CCCN1C(C)=O)C(C)C)C(=O)N[C@@H](CC(C)C)C(=O)N[C@@H](CCC(=O)O)C(=O)N[C@@H](C)C(=O)N[C@@H](CC(C)C)C(=O)N[C@@H](CCCCN)C(=O)N[C@@H](CCC(N)=O)C(=O)N[C@@H](CCCCN)C(=O)N[C@@H](CC(C)C)C(=O)N[C@@H](CCCCN)C(N)=O (Ac-PVLDE[Ala(5-hexenyl)]REKLNE[Ala(5-hexenyl)]LEALKQKLK-NH2) | 60 | inactive | 124 | inactive | inactive | Dose-dependent effect | 0.4 | Activity [9]: Active; Activity [10]: tde; Activity [11]: inactive; Activity [12]: Dose-dependent effect; Activity [13]: Active; Activity [14]: Active; Activity [15]: inactive; Activity [16]: Active; Activity [17]: Active; Activity [18]: Active; Activity [19]: Active; Activity [20]: Active; Activity [21]: inactive; Activity [22]: tde; Activity [23]: Active
CCCCCCCC[C@H](NC(=O)[C@H](CCC(=O)O)NC(=O)[C@H](CC(N)=O)NC(=O)[C@H](CC(C)C)NC(=O)[C@H](CCCCN)NC(=O)[C@H](CCC(=O)O)NC(=O)[C@H](CCCNC(=N)N)NC(=O)[C@H](Cc1ccccc1)NC(=O)[C@H](CCC(=O)O)NC(=O)[C@H](CC(=O)O)NC(=O)[C@H](CC(C)C)NC(=O)[C@@H](NC(=O)[C@@H]1CCCN1C(C)=O)C(C)C)C(=O)N[C@@H](CC(C)C)C(=O)N[C@@H](CCC(=O)O)C(=O)N[C@@H](C)C(=O)N[C@@H](CC(C)C)C(=O)N[C@@H](CCCCN)C(=O)N[C@@H](CCC(N)=O)C(=O)N[C@@H](CCCCN)C(=O)N[C@@H](CC(C)C)C(=O)N[C@@H](CCCCN)C(N)=O (Ac-PVLDEFREKLNE[Gly(octyl)]LEALKQKLK-NH2) | 88 | inactive |  | inactive | inactive | Dose-dependent effect |  | 
C=CCCCCC[C@H](NC(=O)[C@H](CCC(=O)O)NC(=O)[C@H](CC(N)=O)NC(=O)[C@H](CC(C)C)NC(=O)[C@H](CCCCN)NC(=O)[C@H](CCC(=O)O)NC(=O)[C@H](CCCNC(=N)N)NC(=O)[C@@H](CCCCCC=C)NC(=O)[C@H](CCC(=O)O)NC(=O)[C@H](CC(=O)O)NC(=O)[C@H](CC(C)C)NC(=O)[C@H](CCCCCC=C)NC(=O)[C@@H]1CCCN1C(C)=O)C(=O)N[C@@H](CC(C)C)C(=O)N[C@@H](CCC(=O)O)C(=O)N[C@@H](C)C(=O)N[C@@H](CC(C)C)C(=O)N[C@@H](CCCCN)C(=O)N[C@@H](CCC(N)=O)C(=O)N[C@@H](CCCCN)C(=O)N[C@@H](CC(C)C)C(=O)N[C@@H](CCCCN)C(N)=O (Ac-P[Ala(5-hexenyl)]LDE[dGly(6-heptenyl)]REKLNE[Ala(5-hexenyl)]LEALKQKLK-NH2) | 21 | inactive | 55 | inactive | inactive |  | 0.9 | 
